The sample as a whole holds a higher share of hits than the screen did.
UPR XBP1 act – adaptive UPR (XBP1) activation. CHO-XBP1 luciferase reporter, IRE1-XBP1 UPR activation, luminescence; percent of tunicamycin response, DMSO as zero. AID 463104. activation, % at 20 µM. 330,000 compounds, 0.33% hits;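 active means versus positive control, 20 µM dose yields 30% or more activation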;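 further: 100% = tunicamycin at 10 µg/mL and 0% = DMSO only wells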
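Signal: luciferase luminescence; Assay system: CHO-XBP1 luciferase reporter cells; Amount: one thousand reporter cells per well; Dosing: 20 µM single concentration, DMSO 1%; Benchmarks: high control tunicamycin 10 µg/mL final, low control DMSO vehicle only; Schedule: 6 h compound exposure at 37 °C, 5% CO2; Evaluation: percent activation relative to tunicamycin reference.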
T cruzi repl – T. cruzi replication inhibition; 300,000 compounds, 1.4% hits; T. cruzi beta-gal in NIH3T3, luminescence, 90 h; inhibition, % (test concentration not listed);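 active means mean inhibition across valid replicates above about 55%, limit read from the data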;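 further: signal also drops with host cell toxicity which is not excluded here; 0% = plate median of DMSO wells and 100% = zero luminescence signal; higher percent means less beta-gal luminescence so fewer parasites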
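Assay system: NIH/3T3 fibroblasts plus reporter T. cruzi. Amount: NIH/3T3 cells, 5,000 per well. Buffer or medium: DMEM, 2% fetal bovine serum. Doses: compound pinned at 50 nL/well, DMSO. Schedule: ≥90 h infection period, 3 h prior cell attachment. Signal: luminescent β-galactosidase signal after 60 min lysis. Read-out: parasite load inhibition, %.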
CHOP inh – CHOP inhibition in unfolded protein response | CHO-K1 CHOP-promoter luciferase, tunicamycin-induced, 15-18 h | AID 2732 | 220,000 compounds, 3.8% hits | inhibition, % at 10 µM;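 active means compounds that reduced the stress-induced luciferase reporter signal by more than about 70% of percent inhibition, limit read from the data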;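 further: 0% = tunicamycin plus vehicle and 100% = wells without tunicamycin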
L major viab – reduces viability of Leishmania major promastigotes | resazurin fluorescence viability | inhibition, % at 10 µM | 200,000 compounds, 9% hits; in the data active means inhibition above about 50%;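 further: promastigotes grown with compound for 44 hours at 28 °C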
CHOP UPR activ – apoptotic UPR (CHOP) activation | CHO-CHOP luciferase reporter, luminescence; percent of tunicamycin response over DMSO baseline | 330,000 compounds, 0.34% hits | AID 449763 | activation, % at 10 µM;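 active means at 10 µM dose, activation of 40% or more, normalized to positive control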;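 further: 100% = tunicamycin at 10 µg/mL and 0% = DMSO alone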
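System: CHO CHOP reporter cells. Amount: 500 cells per well. Buffer or medium: F12 medium, 10% FBS. Compound dosing: one dose, 10 µM in 0.5% DMSO. Incubation: 6 h compound exposure at 37 °C after overnight seeding. Technique: Steady-Glo luciferase luminescence. Benchmarks: tunicamycin and DMSO controls.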
Dynein transport – dynein cargo transport inhibition. 3617.4 mouse cells, GR-EGFP nuclear translocation imaging; test concentration mostly 20 µM; stimulated with dexamethasone, 1 µM; active compounds read low. z-score, hits read low. 220,000 compounds, 0.47% hits. AID 1381;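 active means plate z-score of nuclear minus cytoplasmic receptor signal below a set negative limit, without overly bright fluorescence or cell loss, cut at about -3.5 in these data, passing the limit was not always enough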;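 further: z-score of nuclear minus cytoplasmic ring GR-EGFP intensity difference per well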
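Also added – dexamethasone, 1.0 µM final · Buffer or medium – tet-free, stripped-serum medium · Schedule – induction 48 h, compound 1 h, agonist 30 min · Detection – formaldehyde fixation, Hoechst nuclear stain, 10x automated fluorescence imaging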
The depositor's hits bear a star; ? = inconclusive; / = no result shown.

SMILES | UPR XBP1 act | T cruzi repl | CHOP inh | L major viab | CHOP UPR activ | Dynein transport
COc1ccc(-c2cc(C(=O)Nc3cccc(S(=O)(=O)NCc4ccco4)c3)c3ccccc3n2)cc1OC | 0 | 60* | 58 | 72* | 2 | 0.13
CCc1nc(C)cn1S(=O)(=O)c1cc(C)c(OC)c(C)c1C | -2 | -11 | 47 | 93* | 6 | -0.56
Cc1ccc(-c2nnc(SCC(=O)N/N=C/c3ccc(C)s3)n2-c2ccc(C)cc2)cc1 | -2 | 16 | 75* | 39 | 1 | 0.61
O=C(c1nn2c(C(F)(F)F)cc(-c3ccccc3)nc2c1Cl)N1CCN2CCCC2C1 (configuration not stated) | 0 | 14 | / | / | 3 | /
Cc1cccc(OCCC(=O)NCC(=O)Nc2cccc(C)c2C)c1 | -2 | -1 | 38 | 61* | 0 | 0.23
CCn1c(O)c(N=NC(=O)c2cccnc2)c2cc(Br)ccc21 | 3 | -5 | 12 | / | 0 | -0.47
Cc1ccc(C)c(OCCC(=O)OCC(=O)NC(=O)NC2CCCC2)c1 | -3 | -5 | / | / | -1 | /
CCN(CC)CCNC(=O)c1ccc(CS(=O)(=O)c2ccc(Br)cc2)o1 | -1 | -16 | 0 | 78* | -2 | 2.3
CNc1ccccc(C(=O)/C=C/c2ccccc2OC)c1=O | 0 | -4 | 88* | 13 | 7 | -0.44
CCN(CC)CC(=O)Nc1cccc2c1C(=O)c1ccccc1C2=O | -4 | 32 | 77* | 9 | -1 | -0.021
Cc1cccc(C(C)C)c1NC(=O)COC(=O)CCN1C(=O)C2CC=CCC2C1=O (configuration not stated) | -3 | -15 | / | / | -1 | /
CCOC(=O)c1ccccc1NC(=O)c1c(F)c(F)c(F)c(F)c1F | 2 | -12 | 73* | 11 | -1 | -2.1
CCCN(CCC)CC(O)Cn1cc(/C=C/C(=O)c2cccs2)c2ccccc21 (configuration not stated) | / | ? | 3 | 64* | / | 0.45
CCCNS(=O)(=O)c1cccc(C(=O)NNC(=O)c2cc(C)oc2C)c1 | -3 | -7 | / | / | -1 | /
Cc1ccc(NC(=O)CSc2ccccn2)cc1S(=O)(=O)N1CCOCC1 | 1 | 7 | 14 | 1 | -2 | 0.14
CCN(CC)C(=O)CSc1nc2cc3c(cc2c(=O)n1CCCCCC(=O)NCc1ccc(OC)cc1)OCO3 | -4 | 16 | 4 | 3 | 0 | -0.76
C/C(=N\NC(=O)c1ccncc1)c1cccc(NC(=O)c2ccc(C(C)(C)C)cc2)c1 | -3 | 1 | / | / | 4 | /
CC(OC(=O)c1cccc(-n2cnnn2)c1)C(=O)Nc1cccc(Cl)c1 (configuration not stated) | 0 | -1 | / | / | 1 | /
O=C(O)CCc1ccc(-c2ccc(Cl)cc2)o1 | -3 | 10 | -12 | -1 | -2 | -0.24
O=C(c1cnc2n(c1=O)CCS2)N1CCN(C(c2ccccc2)c2ccc(Cl)cc2)CC1 (configuration not stated) | -4 | 18 | 7 | 58* | 4 | -0.67
CCC(C(=O)OC)n1c(-c2ccccc2)nc2ccccc2c1=O (configuration not stated) | -1 | -7 | 71* | 1 | -1 | -0.3
COC(=O)c1ccccc1NC(=O)c1cc(OC)cc(OC)c1 | 1 | 28 | 82* | -6 | 1 | -1.3
OC(CSc1ccccc1Cl)CN1CCN(c2ccc(F)cc2)CC1 (configuration not stated) | -1 | 21 | 65 | 91* | -2 | -0.34
NC(=O)C[C@H](NC(=O)c1ccc(Cl)cc1)C(=O)OCc1ccccc1 | 0 | / | / | / | 8 | /
CCN(C(=O)c1ccc(Cl)c(S(=O)(=O)Nc2c(C)n(C)n(-c3ccccc3)c2=O)c1)c1ccccc1 | 0 | / | / | / | 1 | /
SMILES | UPR XBP1 act | T cruzi repl | CHOP inh | L major viab | CHOP UPR activ | Dynein transport
O=C(O)c1cccc(NC2=C(Cl)C(=O)c3ccccc3C2=O)c1 | / | 64* | -72 | 66* | / | -0.5
COc1ccc(N2CCN(c3ccc4nnc(CCC(=O)Nc5ccc(C)cc5)n4n3)CC2)cc1 | 0 | 7 | / | / | 0 | /
O=C1N=c2ccccc2=C1c1sc(=S)n(NC(=O)c2ccccc2)c1O | -1 | -4 | 94* | / | -1 | 1.1
COc1ccccc1CNCC(O)(c1ccc(Cl)cc1)c1ccc(Cl)cc1 | 2 | 37 | 60 | 100* | -1 | -0.73
CC(=O)c1ccccc1C(=O)N1CCCC(C(=O)c2ccc(C(F)(F)F)cc2)C1 (configuration not stated) | -3 | 7 | / | / | 7 | /
CN(C(=O)CSc1nc2ccccc2c(=O)n1-c1ccccc1Cl)C1CCS(=O)(=O)C1 (configuration not stated) | -1 | / | / | / | 0 | /
COCCCn1c(SCC(=O)Nc2ccc(C(=O)OC)cc2)nc2ccccc2c1=O | 2 | 15 | 14 | 89* | -1 | 0.33
COc1ccccc1/C=C/C=N\N1CCN(Cc2ccccc2Cl)CC1 | / | -4 | 11 | 65* | / | -1
COc1ccc(CNC(=O)C2CCCN(Cc3nc(-c4cccc(C)c4)oc3C)C2)cc1 (configuration not stated) | -2 | 56* | 61 | 34 | -2 | 0.54
CC1=C(c2ccccc2)[N+](=O)C2(CCCC2)N1[O-] | -3 | -2 | -16 | -3 | 2 | 0.37
COc1ccc(-c2nc(C(N)=O)c3[nH]c(=O)n(-c4ccccc4OC)c3n2)c(OC)c1 | 12 | -2 | 6 | 6 | 0 | 2.3
COc1ccc(OC)c(S(=O)(=O)N2CCCc3ccccc32)c1 | -2 | 3 | 13 | 100* | -1 | 0.88
CCCCNCc1cc(Cl)c(OCCC)c(OCC)c1 | -2 | 38 | 46 | 90* | 1 | -1.3
Cc1ccc(C)c2[nH]c(=O)c(CN(Cc3cccs3)C(=S)NCc3ccco3)cc12 | -4 | -2 | 66 | 70* | -1 | -0.35
COc1ccccc1NS(=O)(=O)c1cc(NC(=O)c2ccncc2)ccc1N1CCCC1 | 0 | 38 | 19 | 4 | 2 | -1.2
O=C(CCNC(=O)c1ccc(Br)cc1)Nc1ccc(S(=O)(=O)Nc2ncccn2)cc1 | 1 | -7 | / | / | 0 | /
COc1ccc2nc(C)cc(N3CCN(S(=O)(=O)c4ccccc4F)CC3)c2c1 | -2 | / | / | / | 0 | /
Cc1cc(C)c(S(=O)(=O)NCCC2CCCN2C)c(C)c1 (configuration not stated) | 2 | 11 | -14 | 97* | -2 | 2.8
O=C(c1cccc(Cl)c1)N1CCN(Cc2ccc3c(c2)OCO3)CC1 | -5 | -6 | / | / | 1 | /
O=C(NCC1COc2ccccc2O1)C1CCN(S(=O)(=O)c2ccc(Cl)cc2)CC1 (configuration not stated) | -3 | / | / | / | -1 | /
CCOC(=O)c1cccc(NC(=O)Cn2nc(C)n3cccc3c2=O)c1 | -3 | 1 | / | / | -1 | /
COc1cc(/C=N/NC(N)=O)cc(Br)c1OCc1ccc(C)cc1 | 0 | 7 | 82* | -1 | 1 | -0.07
CCn1c(SCC(=O)NC2CCCc3ccccc32)nnc1-c1ccncc1 (configuration not stated) | -2 | 11 | 31 | -5 | 0 | 0.71

Source: PubChem (several laboratories)
